# Reference: PubChem BioAssay AID1381 (University of Pittsburgh Molecular Library Screening Center, 2008)
# The campaign covered roughly 220,000 compounds. About 1,000 (0.45%) were called active.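 Rule for the calls: active = plate z-score of nuclear minus cytoplasmic receptor signal below a set negative limit, without overly bright fluorescence or cell loss (cut at about -3.5 in these data, passing the limit was not always enough); inactive = the rest, inconclusive results apart.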 Only a selection was taken, and actives are over-represented in it overall.
# Assay: inhibitors of GR-EGFP nuclear translocation, primary screen, dynein cargo transport inhibitor project, imaging, high-content, 3617.4 mouse cells (AID 1381)
# Details: stimulated with dexamethasone, 1 µM
# Outline: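 medium = tetracycline-free induction medium containing charcoal-stripped FBS | also added = 1.0 µM final dexamethasone stimulus | schedule = 48 h induction, 1 h compound, 30 min dex at 37 °C | technique = fixed, Hoechst-stained cells imaged at 10x for EGFP | measure = GR-EGFP nuclear translocation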
# [1] = measured here: cell count per field, at 20 µM
# [2] = measured here: cytoplasmic GR-EGFP intensity, at 20 µM, stronger effect = higher value
# [3] = measured here: nuclear GR-EGFP intensity, at 20 µM, stronger effect = lower value
# [4] = measured here: cell count per field, at 50 µM
# [5] = measured here: cytoplasmic GR-EGFP intensity, at 50 µM, stronger effect = higher value
# [6] = measured here: nuclear GR-EGFP intensity, at 50 µM, stronger effect = lower value
Structure (SMILES),"z-score (at 20 µM, stronger effect = lower value)",z-score [1],z-score [2],z-score [3],"z-score (at 50 µM, stronger effect = lower value)",z-score [4],z-score [5],z-score [6]
Cc1nc(-c2ccccc2)sc1C(=O)/C=C/c1ccccc1,-2.15 (inactive),0.685,-0.0664,-0.902,–,–,–,–
CC(=O)Cn1ncc(N2CCOCC2)c(Br)c1=O,1.61 (inactive),-0.679,-0.251,0.837,–,–,–,–
COc1ccc(C(=O)NCC(=O)N/N=C/c2ccc([N+](=O)[O-])o2)cc1OC,-4.33 (active),0.928,0.52,-1.68,–,–,–,–
Cc1[nH]c2ccccc2c1C(=O)COC(=O)c1c(-c2ccccc2)noc1C,-0.58 (inactive),0.403,-0.281,-0.747,–,–,–,–
COc1cc(OC)nc(S(C)(=O)=O)n1,0.268 (inactive),-0.196,-0.228,-0.13,–,–,–,–
COc1ccc(CCc2nnc(CCC(=O)NCc3cnn(-c4ccccc4C)c3)o2)cc1,1.76 (inactive),-1.6,-0.0906,1.43,–,–,–,–
O=S1(=O)CCC(NC(=S)SCc2ccccc2Br)C1 (configuration not stated),-3.97 (active),-0.868,1.57,-1.78,–,–,–,–
O=c1[nH]c2ccccc2n2c(-c3ccccc3)nnc12,–,–,–,–,-4.53 (active),0.378,0.89,-2.64
CCOC(=O)c1cc2c(ccn2C)n1CC(=O)N1CCC(C)CC1,–,–,–,–,-0.704 (inactive),0.841,-0.262,-1.05
COc1cccc(C(=O)Oc2cc(C)[nH]c(=O)c2[N+](=O)[O-])c1,1.66 (inactive),-1.05,-0.136,0.869,–,–,–,–
O=C1C=CC(=O)N1c1ccc(N2CCCCC2)cc1,-4.11 (active),-2.21,2.18,-1.81,–,–,–,–
O=C(Nc1ccccc1Cl)c1ccc2nsnc2c1,-0.891 (inactive),0.488,-0.235,-0.5,–,–,–,–
COc1ccc(NC(=O)CN(Cc2ccccc2)S(C)(=O)=O)cc1OC,0.347 (inactive),-0.496,0.00823,0.254,–,–,–,–
CCOC(=O)C(=CNc1cccc(C)n1)C(=O)OCC,0.995 (inactive),0.752,-0.214,0.879,–,–,–,–
Cc1ccc(Cn2c(C)nc3c(c2=O)c2nc4ccccc4nc2n3Cc2ccco2)cc1,–,–,–,–,-4.55 (active),-0.433,0.482,-1.83
Cc1cc(NC(=O)CSc2nc3cc(Cl)ccc3c(=O)n2Cc2ccco2)no1,2.31 (inactive),-1.55,-0.306,1.39,–,–,–,–
COc1ccc(CCNC(=O)C(Sc2ccccn2)c2ccccc2)cc1OC (configuration not stated),1.23 (inactive),-0.867,-0.00233,0.852,–,–,–,–
COc1ccc(C)cc1NC(=S)Nc1ccccc1SC,-0.497 (inactive),0.252,-0.293,-0.178,–,–,–,–
COc1ccc(CCNC(=O)c2ccc(CS(=O)(=O)c3ccc(Br)cc3)o2)cc1OC,0.736 (inactive),0.162,-0.215,0.28,–,–,–,–
Cc1ccc(Cl)cc1N1CCN(C(=O)c2cccc3c(=O)c(C)c(-c4ccccc4)oc23)CC1,-0.56 (inactive),0.953,-0.179,-0.287,–,–,–,–
CCC(=O)Nc1cccc(C2=NOC3(C2)C[C@@H](C(N)=O)N(C(=O)c2cc([N+](=O)[O-])cc([N+](=O)[O-])c2C)C3)c1 (some centres not stated),-0.341 (inactive),-0.348,-0.641,0.119,–,–,–,–
O=C(Nc1ccc(Cl)cc1)c1ccsn1,1.02 (inactive),-1.19,-0.158,1.14,–,–,–,–

Structure (SMILES),"z-score (at 20 µM, stronger effect = lower value)",z-score [1],z-score [2],z-score [3],"z-score (at 50 µM, stronger effect = lower value)",z-score [4],z-score [5],z-score [6]
O=C(/C=C/c1cccs1)c1cc(Cl)ccc1OC(=O)N1CCOCC1,-4.66 (active),0.865,0.34,-2.08,–,–,–,–
O=C(NCCOCc1ccc(Cl)cc1)c1ncn[nH]1,0.731 (inactive),-0.271,-0.00295,0.605,–,–,–,–
CCOC(=O)C1(S(=O)(=O)c2ccccc2)CCN(Cc2ccccc2)CC1,-0.25 (inactive),0.352,-0.189,0.556,–,–,–,–
Cc1cc(C(=O)NCCc2ccc(Cl)cc2)n(-c2ccccc2)n1,-5.24 (active),-1.31,0.343,-3.12,–,–,–,–
CC(Nc1ccccc1)c1cccnc1 (configuration not stated),-0.716 (inactive),0.0401,-0.305,-0.598,–,–,–,–
C/C(CC(=O)Nc1cccc(F)c1)=N\NC(=O)C(=O)NC1CCCCC1,-0.0686 (inactive),0.185,-0.304,-0.00364,–,–,–,–
O=C1/C(=C/c2ccc3c(c2)OCO3)CCC/C1=C\c1ccc2c(c1)OCO2,0.645 (inactive),-1.87,1.28,0.356,–,–,–,–
CCn1c(SCc2cc(=O)n3ccsc3n2)nc2ccccc21,-0.0624 (inactive),-0.534,-0.319,0.783,–,–,–,–
O=C(/C=C/c1ccccc1)c1ccccc1O,-0.596 (inactive),0.171,-0.18,0.0198,–,–,–,–
CN1CCN(C(=O)/C(=C\c2cccs2)NC(=O)c2cccs2)CC1,-0.757 (inactive),1.17,-0.214,-0.212,–,–,–,–
O=Cc1cn(Cc2ccccc2)nc1-c1cccnc1,-0.988 (inactive),0.721,-0.215,-0.566,–,–,–,–
O=C(NCCc1ccccc1)Oc1ccc(Cl)cc1,-0.396 (inactive),0.0482,-0.223,-0.459,–,–,–,–
O=c1[nH]c(N2CCN(Cc3ccc4c(c3)OCO4)CC2)nc2c1CCCC2,-1.03 (inactive),2.27,-0.309,-0.0483,–,–,–,–
CCN(CC)S(=O)(=O)c1ccc2c3c(cccc13)C(=O)S2,–,–,–,–,-0.224 (inactive),0.583,-0.26,-0.962
CCc1ccc(/C=N/NC(=O)c2ccc(OC3CCCC3)cc2)s1,–,–,–,–,-0.285 (inactive),0.0349,-0.199,-0.114
Cc1ccc(S(=O)(=O)NC(=O)N2CCCN(Cc3ccc(F)cc3)CC2)cc1,-0.425 (inactive),0.12,-0.231,-0.245,–,–,–,–
Cc1ccnc(N2CCN(C(=O)CSc3nc4ccccc4nc3N3CCCCC3)CC2)c1,-1.05 (inactive),0.232,-0.187,-0.257,–,–,–,–
CC(C)CNc1ncnc2c1cnn2Cc1ccc(Cl)cc1,-0.416 (inactive),0.999,-0.294,-0.416,–,–,–,–
Cc1ccc(CNC(=O)Cn2c(=O)c3sccc3n(Cc3cccc([N+](=O)[O-])c3)c2=O)cc1,-0.763 (inactive),0.845,-0.184,-0.435,–,–,–,–
Fc1ccccc1/C=C1\CCCC2=C1Nc1ncnn1C2c1ccccc1F (configuration not stated),-4.08 (active),0.757,0.917,-1.5,–,–,–,–
COCC1CCCN(Cc2nc(-c3ccc4c(c3)OCO4)no2)C1 (configuration not stated),0.118 (inactive),0.19,-0.27,0.224,–,–,–,–
